According to the EternaBench riboswitch data:

System: MS2 coat protein
Test: apparent Kd, MS2 coat protein; higher = weaker binding; RNA-MaP array; FMN 200 µM where present
Procedure, shortened: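 The apparent Kd is the median of filtered binding-curve fits, one per cluster, to green signal normalised to red-channel RNA signal and control-cluster median Fmax. The clusters were on Illumina sequencing chips, and stalled E. coli RNA polymerase had transcribed the designs on them. Titration used SNAP-549-labelled MS2 coat protein from 0.7 or 1.5 nM, doubling to 3 µM, without and then with constant ligand, in 100 mM Tris-HCl pH 7.5, 80 mM KCl, 4 mM MgCl2, BSA, DTT, yeast tRNA and Tween-20.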

[1] = designed as: ON switch for flavin mononucleotide, no ligand
[2] = ligand present: flavin mononucleotide, designed as: ON switch for flavin mononucleotide
[3] = designed as: OFF switch for flavin mononucleotide, no ligand
[4] = ligand present: flavin mononucleotide, designed as: OFF switch for flavin mononucleotide

Sequence | apparent Kd [1] | apparent Kd [2] | apparent Kd [3] | apparent Kd [4]
GGACUGGACUAGAAGGGUGAUGCGCUCGCAGACACAGGAUAUAGUCACAUGAGGAUCACCCAUGUCGGUCCAAGUGAAGAAACU | 0.0982 µM | 0.0244 µM |  | 
GGAGAGGAAACAUGAGGAUCACCCAUGUGAGUGGUCCGAAGAUAGGAUAUCCACACGAGAAGUGUGGAGAAGGAUCACCUCUCC |  |  | 0.746 µM | 0.571 µM
GGAGAGGUAGGAUAUGGAGCUUAGAACAUGAGGAUCACCCAUGUAGGACCACAUGAUUUGCCAGAAGGACCAGUCC |  |  | 0.421 µM | 0.558 µM
GGAGAUACAUGAGGAUCACCCAUGUAGGAUAUCGGGCCUAUAUAUGGCGAAAGCCAUAUAUAGGCCGAGAAGGGCGUACACACC |  |  | 0.00807 µM | 0.00752 µM
GGAGCACAUAUAAACAUGAGGAUCACCCAUGUCAAAAGACAUGAGGAUAUGGAUCGGAAAACGAUCUAGAAGGCAUGGUGCUCC | 0.644 µM | 0.0295 µM |  | 
GGAGCAUAUGUCAGGAUAUCGUGGUCGAUAGAUCACGAGAAGGGACAUGAGGAUCACCCAUGUCUGUCCGCUCC |  |  | 0.0142 µM | 0.0164 µM
GGAGCCGGCACCGAGGAUAUUCAUAUUAAAACAUGAGGAUCACCCAUGUAGGCCAGAAGGCCUUGGGAGAAGGCGGACCGGCUCG | 0.654 µM | 0.0311 µM |  | 
GGAGCCGGCACGGAGGAUAUUCAUAUUAAAACAUGAGGAUCACCCAUGUAGGCCAGAAGGCCUUGGGAGAAGGCCGAUCGGCUCG | 0.45 µM | 0.0297 µM |  | 
GGAGCCGGCACUGAGGAUAUUCAUAUUAAAACAUGAGGAUCACCCAUGUAGGCCAGAAGGCCUUGGGAGAAGGCAGGUCGACUCG | 0.406 µM | 0.0289 µM |  | 
GGAGCUCACAUCUACAUGAGGAUCACCCAUGUCAAAAGACAUGAGGAUAUGCAUCCUAAUUGGAUGCAGAAGGCAUGGAGCUCC | 0.946 µM | 0.0574 µM |  | 
GGAGGACGAAACAUGAGGAUCACCCAUGUGUUAUAAUUAAUAUAGGAUAUGUUUAUACUUUUUGGGCAGAAGGAUGAUAAUGUU | 0.0222 µM | 0.0197 µM |  | 
GGAGGGACAGCAGGAUAUGAGUGGGACGCACUGUGUACGCGGGUGUGGAUGUCAGAAGGGCUGACAUGAGGAUCACCCAUGUAA | 0.114 µM | 0.0554 µM |  | 
GGAUAAGACAGAGGAUAUACGUGCUAGAGAUACUAGCAAAAUUUCCUCACAUGAGGAUCACCCAUGUAGAAGGCUGUCCUAUCG |  |  | 0.0169 µM | 0.291 µM
GGAUAGGACAGAGGAUAUACCGAUAGGAUCUACUAUCGAACAAUUCUCACAUGAGGAUCACCCAUGUAGAAGGCUGUCCUAUCG |  |  | 0.0166 µM | 0.0294 µM
GGAUAGGACAGAGGAUAUACGUCCUAGAGAUACUAGCAAAAUUUCCUCACAUGAGGAUCACCCAUGUAGAAGGCUGUCCUAUCG |  |  | 0.0126 µM | 0.141 µM
GGAUAGGACAGAGGAUAUACGUGCUAGAGAGACUAGCAAAAUUUCCUCACAUGAGGAUCACCCAUGUAGAAGGCUGUCCUAUCG |  |  | 0.0163 µM | 0.432 µM
GGAUAGGACAGAGGAUAUACGUGCUAGAGAUACUAGCAAAAUUUCCUCACAUGAGGAUCACCCAUGUAGAAGGCUGUUCUAUCG |  |  | 0.0146 µM | 0.473 µM
GGAUAGGACAGAGGAUAUAUGUGCUAGAGAUACUAGCAAAAUUUCCUCACAUGAGGAUCACCCAUGUAGAAGGCUGUCCUAUCG |  |  | 0.0129 µM | 0.022 µM
GGAUAGGCCAGAGGAUAUACGUGCUAGAGAUACUAGCAAAAUUUCCUCACAUGAGGAUCACCCAUGUAGAAGGCUGUCCUAUCG |  |  | 0.00731 µM | 0.0499 µM
GGAUCGAAUGUGAGGAUAUACCACUGGAUACAGUGGUAGAAGGCACAUGAGGAUCACCCAUGUCUCUACGAUCC |  |  | 0.0196 µM | 0.111 µM
GGAUCGAGUGUGAGGAUAUGCAGGUCCUUGGAUCUGCAGAAGGCACAUGAGGAUCACCCAUGUGGAAACGGUCC |  |  | 0.0642 µM | 0.567 µM
GGAUCUUGGGUCAGGAUAUGCUGAUAGUUAUGUCAGCAGAAGGGACAUGAGGAUCACCCAUGUGCUUGGUUUUG |  |  | 0.0129 µM | 0.0396 µM
GGAUGACAAAGUCAUCCAAAUCGAACAUGAGGAUCACCCAUGUAGGAUAUGGUACUCAAAGAGUACCAGAAGGACAUGUGCUUU |  |  | 0.04 µM | 0.191 µM
GGAUGACAAAGUCAUCCAAUACGAACAUGAGGAUCACCCAUGUAGGAUAUGCAACUCAAAGAGUUGCAGAAGGACAUGUGUCUU |  |  | 0.0289 µM | 0.128 µM
GGAUGACAAAGUCAUCCAUAACGAACAUGAGGAUCACCCAUGUAGGAUAUGCAACUCAAAGAGUUGCAGAAGGACAUGUGCCUU |  |  | 0.0346 µM | 0.273 µM
GGAUGACAAAGUCAUCCUAUUCGAACAUGAGGAUCACCCAUGUAGGAUAUGCUUCUCAAAGAGAAGCAGAAGGACAUGUGCCUU |  |  | 0.032 µM | 0.182 µM
GGAUGACAAAGUCAUCCUUAACGAACAUGAGGAUCACCCAUGUAGGAUAUGCUUCUCAAAGAGAAGCAGAAGGACAUGUGCCUU |  |  | 0.0333 µM | 0.256 µM
GGAUGACAUAGUCAUCCUUAACGAACAUGAGGAUCACCCAUGUAGGAUAUGCUACUCAAAGAGUAGCAGAAGGGCGUGUGUCUU |  |  | 0.0426 µM | 0.049 µM

Sequence | apparent Kd [1] | apparent Kd [2] | apparent Kd [3] | apparent Kd [4]
GGAUGAUUAACAGGAUAUCAUUUGUAAAUUGGUUGAGAAGGGUUAAUGAUUUAAACGACCUGUUACAUGAGGAUCACCCAUGUU | 0.0643 µM | 0.0382 µM |  | 
GGAUGUCAAAGACAUCCAAUACGAACAUGAGGAUCACCCAUGUAGGAUAUGCUACUCAAAGAGUAGCAGAAGGACAUGUGCCUU |  |  | 0.0336 µM | 0.271 µM
GGAUGUCAAAGACAUCCAAUUCGAACAUGAGGAUCACCCAUGUAGGAUAUGCUACUCAAAGAGUAGCAGAAGGACAUGUGCCUU |  |  | 0.0306 µM | 0.213 µM
GGAUUACAUGAGGAUCACCCAUGUGAGGAUAUCGAUGUCCUGUCUUUAGUGCGGGACUCGAGAAGGCACUUGGA |  |  | 0.048 µM | 0.159 µM
GGCAGAUUCCACAUGAGGAUCACCCAUGUGCUCUUCCGGGCACAGGAUAUCCGCAGUGGUUUCUUGGAGAAGGGUGCUGAUUAA | 0.0268 µM | 0.0424 µM |  | 
GGCCGGAAUGUAGGAUAUGGAUAUUUAAAUAUACCAGAAGGACAUGAGGAUCACCCAUGUAUAAUAAUUAACAAACUUAGAUCC |  |  | 0.0327 µM | 0.121 µM
GGCCUGUAAGGAUAUUAGUAGUAGUCAGAAAAGACUAUUACUGAGAAGGUACAUGAGGAUCACCCAUGUUGGCC |  |  | 0.0174 µM | 0.0201 µM
GGCGGCAAUGAGAAGGGUCACAUGAGGAUCACCCAUGUGCUCUUCGCCGUGACAGGAUAUCAUCGCCGUCAGGUUAGAUUUUUG |  |  | 0.00726 µM | 0.0261 µM
GGCGGGCGAAACAUGAGGAUCACCCAUGUGUUAUACUUAAUAUAGGAUAUGUUUAUACUUUUUGGGCAGAAGGAUGCGCCUGCC | 0.0379 µM | 0.0334 µM |  | 
GGCGGUCGGGAGGAUAUUCGGGCUGUUUGGCUUGGAGAAGGCUCGACAUGAGGAUCACCCAUGUUGGUGUUUCC |  |  | 0.561 µM | 0.103 µM
GGCGGUGACAUAGGAUAUCUUCUAAUGCACAUGAGGAUCACCCAUGUCGCUACGCACGGGUUUGAAGAGAAGGGUGUUCGUGCC | 0.346 µM | 0.286 µM |  | 
GGCUAACAUGAGGAUCACCCAUGUCGCCAAAAUCGAGGAUAUGGGUGCCAGCUCGGGCAGCCAGAAGGCGACAAAA | 0.225 µM | 0.0331 µM |  | 
GGCUACGUUUCGUAGCAGUGUCAUCGAGAAGGCCCUGACAUGAGGAUCACCCAUGUUGUUACAUGGGAGGAUAUCGAUGAUACA | 0.0125 µM | 0.00496 µM |  | 
GGCUGACAUGUAGGAUAUCUGCACGUGUAGUGCAGAGAAGGACAUGAGGAUCACCCAUGUAUAGCGACUUCGGUCGCAACAGCC |  |  | 0.0492 µM | 0.159 µM
GGCUGCGUUGUGAAGGAUAUCCGCGUCUGGACAUGAGGAUCACCCAUGUAUGCUUGGAUCAUGCCGGAGAAGGUCACGAAUGAUU | 0.0343 µM | 0.017 µM |  | 
GGCUGGCAGCUAGGAUAUGGGCGAUCACAUGAGGAUCACCCAUGUCAACAUCAAAACAAGAUUAACCAGAAGGAGCCGCGGGUU | 0.0184 µM | 0.0767 µM |  | 
GGGAAACAUGAGGAUCACCCAUGUGAGGAUAUCGAAAAAAAAAAAAAAAAAAAAAAAACGAGAAGGCACACCGG |  |  | 0.071 µM | 0.11 µM
GGGAAGUAAGGAUAUGCUGCUCGUCACUUGCGUGAUGAGUAGCAGAAGGUACAUGAGGAUCACCCAUGUAAAAA |  |  | 0.0302 µM | 0.0286 µM
GGGAAGUGAGGAUAUAUGAGAGAGGCUGAACCGGACGAGAAGUAGAAGGCACAUGAGGAUCACCCAUGUAGGGA |  |  | 0.118 µM | 0.0859 µM
GGGAAGUUAGGAUAUGCUGCUCGUCACUUGCGUGAUGAGUAGCAGAAGGGACAUGAGGAUCACCCAUGUAAAAA |  |  | 0.0511 µM | 0.0268 µM
GGGACGAAAGUCGAACGAUGUAGCAGAAGGACAUGAGGAUCACCCAUGUCAGCUGUAACAGCCAUGUAGGAUAUGCUACAUCCC |  |  | 0.00461 µM | 0.00596 µM
GGGAUACACCAGAAGGACAUGAGGAUCACCCAUGUAGGAUAUGGGUACGCCGACAUUGGUCUGCUCUCGGUAGACUUUCCCGAU | 0.203 µM | 0.0396 µM |  | 
GGGCAAAAGUAGAAGGGAUAUACGAAAAGUAUAUCAGGAUAUACAUGAGGAUCACCCAUGUUCUAAAAGUGAUAGUCCUCCCUA |  |  | 0.0333 µM | 0.262 µM
GGGCCCGGAGGAUAUACAAUCCCGGGUUGAAAGGCCCGGGUACAUGAGGAUCACCCAUGUAGAAGGUUGGGCCC |  |  | 0.0142 µM | 0.0173 µM
GGGCCCGGAGGAUAUACAAUUGUGUGUGGAAACGCGCGCGUACAUGAGGAUCACCCAUGUAGAAGGCCGGGCCC |  |  | 0.0159 µM | 0.0546 µM
GGGCCCGGAGGAUAUACAUGAGGAUCACCCAUGUACCCGGGUUUUAUUGGGCCCGGGUGUAGAAGGCCGGGCCC |  |  | 0.0131 µM | 0.0148 µM
GGGCGACAUGAGGAUCACCCAUGUCAGGAUAUCGGGCCCGGGCCGAAAGGCCCGGGCCCGAGAAGGGACAGCCC |  |  | 0.0188 µM | 0.0166 µM
